Assay results: ChEMBL document CHEMBL4334455, “Synthesis of Usnic Acid Derivatives and Evaluation of Their Antiproliferative Activity against Cancer Cells” (J Nat Prod, 2019)
The source made the active and inactive calls. The calls are words filed in the database; no cut-off is given here.

What was measured:
[1] = test system: MCF7; experiment: Antiproliferative activity against human MCF7 cells assessed as reduction in cell viability after 24 hrs by MTT assay; assay type: functional, cell-based; settings: MCF7, 24 h
Summary of the method: (§1)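 Cells seeded at 4 × 10³/well for 24 h runs and for PC-3, or 2 × 10³/well for MCF-7 and HeLa 48 h runs, and attached overnight. Medium replaced with compound-containing medium for 24 or 48 h. MTT (4 mg mL⁻¹) added for the final 3 h, formazan dissolved in DMSO, absorbance read at 570 nm (reference 660 nm). IC₅₀ calculated from at least three independent experiments in duplicate, mean ± SE.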

[2] = test system: MCF7; experiment: Induction of endocytosis in human MCF7 cells at 2.9 to 8.7 uM after 24 hrs by lucifer yellow staining based fluorescence microscopic analysis; assay type: functional, cell-based
Summary of the method: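 MCF-7 cells treated 24 h with 2.9 or 8.7 μM derivative, stained with 75 μM Lucifer Yellow, washed, and examined by fluorescence microscopy at 1000×.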

[3] = test system: MCF7; experiment: Induction of apoptosis in human MCF7 cells assessed as increase in cleaved PARP level at 2.9 uM after 24 hrs by immunoblot analysis relative to control; assay type: functional
Summary of the method: (§2)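 Proteins run on SDS-PAGE, transferred to PVDF, blocked in 5% milk/PBS, primary antibody overnight at 4 °C (cleaved PARP, Bax, Bcl-2), secondary 1 h at room temperature. Reprobed for β-actin; densitometry corrected for loading.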

[4] = test system: HeLa; experiment: Anticlonogenic activity against human HeLa cells assessed as reduction in colony formation at 2.9 to 11.6 uM incubated for 24 hrs followed by recovery period of 2 weeks by culturing cells in drug-free medium by crystal violet staining based assay; assay type: functional, cell-based
Summary of the method: (§3)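 Cells (1 × 10⁶) plated, after 24 h given fresh medium with derivative at 1, 2, 3 or 4 μg mL⁻¹ for 24 h; then trypsinized, counted, 8 × 10² replated into two plates in compound-free medium. After 2 weeks fixed with 6.0% glutaraldehyde, stained with 0.5% crystal violet; colonies of ≥50 cells counted. Mean ± SE of three experiments in duplicate.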

[5] = test system: MCF7; experiment: Induction of apoptosis in human MCF7 cells assessed as increase in Bax level at 8.7 uM after 24 hrs by immunoblot analysis relative to control; assay type: functional; summary of the method: as §2
[6] = Cytotoxicity against human HDFa cells assessed as reduction in cell viability after 24 hrs by MTT assay; assay type: cell-based; summary of the method: as §1
[7] = test system: MCF7; experiment: Induction of cell cycle arrest in human MCF7 cells assessed as accumulation of cells at S phase at 2.9 uM after 24 hrs by Propidium iodide staining based flow cytometric analysis (reference value: 23.75 +/- 1.87%); assay type: functional
[8] = test system: MCF7; experiment: Antiproliferative activity against human MCF7 cells assessed as reduction in cell viability at 8.7 uM after 24 hrs in presence of 50 uM dynamin inhibitor, dynasore by MTT assay relative to control; assay type: functional, cell-based
[9] = test system: MCF7; experiment: Anticlonogenic activity against human MCF7 cells assessed as reduction in colony formation at 2.9 to 11.6 uM incubated for 24 hrs followed by recovery period of 2 weeks by culturing cells in drug-free medium by crystal violet staining based assay; assay type: functional, cell-based; summary of the method: as §3
[10] = test system: MCF7; experiment: Induction of vacuolization in human MCF7 cells assessed as increase in LAMP1 expression at 2.9 uM by Western blot analysis relative to control; assay type: functional
[11] = test system: MCF7; experiment: Induction of apoptosis in human MCF7 cells assessed as increase in Bax level at 2.9 uM after 24 hrs by immunoblot analysis relative to control; assay type: functional; summary of the method: as §2
[12] = test system: HeLa; experiment: Anticlonogenic activity against human HeLa cells assessed as proportion of colony forming cells at 11.6 uM incubated for 24 hrs followed by recovery period of 2 weeks by culturing cells in drug-free medium by crystal violet staining based assay relative to control; assay type: functional; summary of the method: as §3
[13] = test system: HeLa; experiment: Cell cycle arrest in human HeLa cells assessed as reduction in cell population at G2/M phase at 2.9 to 8.7 uM after 24 hrs by propidium iodide staining based flow cytometric analysis; assay type: functional
[14] = test system: MCF7; experiment: Induction of vacuolization in human MCF7 cells at 8.7 uM after 24 to 48 hrs in presence of early autophagy inhibitor, wortmannin by TEM analysis; assay type: functional, cell-based
[15] = test system: MCF7; experiment: Antiproliferative activity against human MCF7 cells assessed as reduction in cell viability at 8.7 uM after 24 hrs in presence of 0.5 uM actin dynamics inhibitor, cytochalasin-D by MTT assay; assay type: functional, cell-based
[16] = test system: MCF7; experiment: Induction of apoptosis in human MCF7 cells assessed as reduction in Bcl-2 expression at 8.7 uM after 24 hrs by immunoblot analysis relative to control; assay type: functional; summary of the method: as §2
[17] = test system: HeLa; experiment: Antiproliferative activity against human HeLa cells assessed as reduction in cell viability after 48 hrs by MTT assay; assay type: functional, cell-based; settings: Homo sapiens, HeLa, 48 h; summary of the method: as §1
[18] = test system: MCF7; experiment: Induction of vacuolization in human MCF7 cells at 8.7 uM after 24 hrs in presence of 0.5 uM actin dynamics inhibitor, cytochalasin-D by light microscopic analysis; assay type: functional, cell-based
[19] = test system: MCF7; experiment: Induction of apoptosis in human MCF7 cells assessed as increase in cleaved PARP level at 8.7 uM after 24 hrs by immunoblot analysis relative to control; assay type: functional; summary of the method: as §2
[20] = test system: MCF7; experiment: Induction of cell cycle arrest in human MCF7 cells assessed as accumulation of cells at G0/G1 phase at 8.7 uM after 24 hrs by Propidium iodide staining based flow cytometric analysis (reference value: 47.8 +/- 0.42%); assay type: functional
[21] = test system: PC-3; experiment: Anticlonogenic activity against human PC3 cells assessed as proportion of colony forming cells at 11.6 uM incubated for 24 hrs followed by recovery period of 2 weeks by culturing cells in drug-free medium by crystal violet staining based assay relative to control; assay type: functional; summary of the method: as §3
[22] = Cytotoxicity against human HDFa cells assessed as reduction in cell viability after 48 hrs by MTT assay; assay type: cell-based; summary of the method: as §1
[23] = test system: HeLa; experiment: Cell cycle arrest in human HeLa cells assessed as reduction in cell population at S phase at 2.9 to 8.7 uM after 24 hrs by propidium iodide staining based flow cytometric analysis; assay type: functional
[24] = test system: MCF7; experiment: Induction of vacuolization in human MCF7 cells at 8.7 uM after 24 hrs in presence of 50 uM dynamin inhibitor, dynasore by light microscopic analysis; assay type: functional, cell-based
[25] = test system: PC-3; experiment: Antiproliferative activity against human PC3 cells assessed as reduction in cell viability after 48 hrs by MTT assay; assay type: functional, cell-based; settings: PC-3, 48 h; summary of the method: as §1
[26] = test system: MCF7; experiment: Antiproliferative activity against human MCF7 cells assessed as reduction in cell growth in presence of early autophagy inhibitor, wortmannin by MTT assay; assay type: functional, cell-based
[27] = test system: MCF7; experiment: Induction of apoptosis in human MCF7 cells assessed as reduction in Bcl-2 expression at 2.9 uM after 24 hrs by immunoblot analysis relative to control; assay type: functional; summary of the method: as §2
[28] = test system: MCF7; experiment: Induction of vacuolization in human MCF7 cells at 8.7 uM after 24 hrs in presence of 10 uM Na+/H+ exchange inhibitor, amiloride by light microscopic analysis; assay type: functional, cell-based
[29] = test system: MCF7; experiment: Induction of cell cycle arrest in human MCF7 cells assessed as accumulation of cells at S phase at 8.7 uM after 24 hrs by Propidium iodide staining based flow cytometric analysis (reference value: 23.75 +/- 1.87%); assay type: functional
[30] = test system: MCF7; experiment: Induction of cell cycle arrest in human MCF7 cells assessed as accumulation of cells at G0/G1 phase at 2.9 uM after 24 hrs by Propidium iodide staining based flow cytometric analysis (reference value: 47.8 +/- 0.42%); assay type: functional

For `CC(=O)c1c(O)c(C)c(O)c2c1OC1=Cc3onc(C)c3C(=O)[C@]12C`, the IC50 [1] was 3.2 µM, the Activity [2] was “Active” and the “fold change (FC)” value [3] was 4.4. For the same molecule, the inhibition [4] was “Active”, the “fold change (FC)” value [5] was 2.1 and the IC50 [6] was 9.2 µM. For the same molecule, the Activity [7] was 11.15%, the inhibition [8] was “Active” and the inhibition [9] was “Active”. The “fold change (FC)” value [10] was 5.3, the “fold change (FC)” value [11] was 1.3 and the Activity [12] was <50%. For the same molecule, the Activity [13] was “Active”, the Activity [14] was “Active” and the inhibition [15] was “Active”. The “fold change (FC)” value [16] was 0.2, the IC50 [17] was 1 µM and the Activity [18] was “Active”. For the same molecule, the “fold change (FC)” value [19] was 4.1, the Activity [20] was 75.7% and the Activity [21] was <50%. The IC50 [22] was 3 µM, the Activity [23] was “Active” and the Activity [24] was “inactive”. The IC50 [25] was 3.1 µM, the inhibition [26] was “Active” and the “fold change (FC)” value [27] was 0.5. For the same molecule, the Activity [28] was “Active”, the Activity [29] was 7.25% and the Activity [30] was 70.25%.

In the case of `CC(=O)c1c(O)c(C)c(O)c2c1OC1=Cc3onc(C)c3C(=O)C12C` (racemic), the IC50 [1] is reported as 3.1 µM, the Activity [2] is reported as “Active” and the “fold change (FC)” value [3] is reported as 3.6. The inhibition [4] was “Active”, the “fold change (FC)” value [5] was 1.1 and the IC50 [6] was > 10 µM. For the same molecule, the Activity [7] was 10.1%, the inhibition [8] was “Active” and the inhibition [9] was “Active”. For the same molecule, the “fold change (FC)” value [10] was 1.3, the “fold change (FC)” value [11] was 1.02 and the Activity [12] was <50%. The Activity [13] was “Active”, the Activity [14] was “Active” and the inhibition [15] was “Active”. For the same molecule, the “fold change (FC)” value [16] was 0.3, the IC50 [17] was 1 µM and the Activity [18] was “Active”. For the same molecule, the “fold change (FC)” value [19] was 4.5, the Activity [20] was 75.45% and the Activity [21] was <50%. For the same molecule, the IC50 [22] was 5.9 µM, the Activity [23] was “Active” and the Activity [24] was “inactive”. For the same molecule, the IC50 [25] was 2.8 µM, the inhibition [26] was “Active” and the “fold change (FC)” value [27] was 0.6. For the same molecule, the Activity [28] was “Active”, the Activity [29] was 8.35% and the Activity [30] was 71.85%.
